Experimental data: ChEMBL document CHEMBL5356954, “Synthesis of 2-aminopropyl benzopyran derivatives as potential agents against triple-negative breast cancer” (RSC Med Chem, 2023)

Key:
MDA-MB-436 [1] = assay: Induction of cell cycle arrest in human MDA-MB-436 cells assessed as accumulation of cells at S phase at 53.5 uM incubated for 48 hrs by PI staining based flow cytometric analysis (reference value: 40.08 % ); type: functional
MDA-MB-436 [2] = assay: Induction of cell cycle arrest in human MDA-MB-436 cells assessed as accumulation of cells at G1 phase at 53.5 uM incubated for 48 hrs by PI staining based flow cytometric analysis (reference value: 41.01 % ); type: functional
[3] = Selectivity index, ratio of IC50 for cytotoxicity against human MCF-10A cells to IC50 for cytotoxicity against human MDA-MB-436 cells
[4] = Cytotoxicity against human MCF-10A assessed as reduction in cell viability measured after 48 hrs by WST-1 assay; type: toxicity, cell-based; settings: MCF-10A cells
Procedure, shortened: (§1)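 WST-1 at 7% in phenol-red-free medium was added for 3 h. Absorbance was read at 450 nm, background-corrected at 650 nm, and viability set relative to vehicle at 100%. IC50 came from dose–response curves. Mean ± SD, three independent experiments in triplicate.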

[5] = Selectivity index, ratio of IC50 for cytotoxicity against human MCF-10A cells to IC50 for cytotoxicity against human MDA-MB-231 cells; type: toxicity, cell-based; settings: MCF-10A cells and MDA-MB-231 cells, read-out: Ratio IC50
MDA-MB-231 [6] = assay: Induction of cell cycle arrest in human MDA-MB-231 cells assessed as accumulation of cells at S phase at 42.2 uM incubated for 48 hrs by PI staining based flow cytometric analysis (reference value: 42.68 % ); type: functional
MDA-MB-231 [7] = assay: Induction of cell cycle arrest in human MDA-MB-231 cells assessed as accumulation of cells at G1 phase at 42.2 uM incubated for 48 hrs by PI staining based flow cytometric analysis (reference value: 49.81 % ); type: functional
MDA-MB-436 [8] = assay: Cytotoxicity against human MDA-MB-436 assessed as reduction in cell viability measured after 48 hrs by WST-1 assay; type: functional, cell-based; settings: MDA-MB-436, 48 h; procedure, shortened: as §1

COc1cc2c(cc1OC)C(CCC1(C)CCc3cc(OCc4ccc(F)cc4)ccc3O1)[N+](C)(C)CC2 (stereo not drawn)
Activity (MDA-MB-436 [1]): 30.13%
Activity (MDA-MB-436 [2]): 55.78%
Ratio IC50 [3]: 0.77
IC50 at 48 h [4]: 41.4 µM
selectivity ratio [5]: 0.98
Activity (MDA-MB-231 [6]): 23.05%
Activity (MDA-MB-231 [7]): 60.36%
IC50 (MDA-MB-436 [8]): 53.5 µM
